ChEMBL document CHEMBL1158387, “Regioselective synthetic approaches towards 1,2,8,9-tetraazadispiro[4.1.4.2]trideca-2,9-dien-6-ones of potential antimicrobial properties” (2009)
≈ marks a conversion by molar mass, not a printed value. Calls of active or inactive are those of the source. The calls are words filed in the database; no cut-off is given here.

Columns and labels:
Format in all cases: functional
Streptococcus agalactiae = assay: Antibacterial activity against Streptococcus agalactiae […] after 18 hrs by agar dilution technique
How it was run: (§1)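 Agar dilution per CLSI; compounds dissolved in DMSO; plates incubated at 37 °C for 18 h; MIC taken as lowest compound concentration spot with no growth. Standard ATCC strains.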

Klebsiella pneumoniae = assay: Antibacterial activity against Klebsiella pneumoniae ATCC 33495 after 18 hrs by agar dilution technique; how it was run: as §1
Staphylococcus aureus = assay: Antibacterial activity against Staphylococcus aureus ATCC 25923 after 18 hrs by agar dilution technique; how it was run: as §1
Escherichia coli = assay: Antibacterial activity against Escherichia coli ATCC 25922 after 18 hrs by agar dilution technique; how it was run: as §1
Candida albicans = assay: Antifungal activity against Candida albicans ATCC 20260 after 18 hrs by agar dilution technique
How it was run: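 Agar dilution per CLSI with compounds dissolved in DMSO and spotted onto agar against ATCC standard strains. Plates were incubated at 37 °C for 18 h.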

Proteus vulgaris = assay: Antibacterial activity against Proteus vulgaris ATCC 13315 after 18 hrs by agar dilution technique; how it was run: as §1
Enterococcus faecalis = assay: Antibacterial activity against Enterococcus faecalis ATCC 29212 after 18 hrs by agar dilution technique; how it was run: as §1

| Compound | MIC (Streptococcus agalactiae) | MIC (Klebsiella pneumoniae; ATCC 33495, 18 h) [µg/mL] | MIC (Staphylococcus aureus; ATCC 25923, 18 h) [µg/mL] | MIC (Escherichia coli; ATCC 25922, 18 h) [µg/mL] | MIC (Candida albicans) | MIC (Proteus vulgaris; ATCC 13315, 18 h) [µg/mL] | MIC (Enterococcus faecalis; ATCC 29212, 18 h) [µg/mL] | MIC (Klebsiella pneumoniae) | MIC (Staphylococcus aureus) | MIC (Escherichia coli) | MIC (Candida albicans; ATCC 20260, 18 h) [µg/mL] | MIC (Proteus vulgaris) | MIC (Enterococcus faecalis) |
| --- | --- | --- | --- | --- | --- | --- | --- | --- | --- | --- | --- | --- | --- |
| Cc1ccc(N2N=C(c3ccccc3)[C@@H](c3ccccc3)[C@@]23CC/C(=C\c2ccccc2)C3=O)cc1 | 1.3 µg/mL (≈ 2.77 µM) | 2.5 (≈ 5.34 µM) | 0.6 (≈ 1.28 µM) | 5 (≈ 10.7 µM) | inactive | 5 (≈ 10.7 µM) | 1.3 (≈ 2.77 µM) |  |  |  |  |  |  |
| O=C1/C(=C/c2ccccc2)CC[C@@]12[C@H](c1ccccc1)C(c1ccccc1)=NN2c1ccccc1 | 2.5 µg/mL (≈ 5.5 µM) | 2.5 (≈ 5.5 µM) | 5 (≈ 11 µM) | 5 (≈ 11 µM) | inactive | 2.5 (≈ 5.5 µM) | 2.5 (≈ 5.5 µM) |  |  |  |  |  |  |
| O=C1C2(CCC13C(c1ccc(Cl)cc1)C(c1ccccc1)=NN3c1ccccc1)C(c1ccc(Cl)cc1)C(c1ccccc1)=NN2c1ccccc1 (centres undefined) | 10 µg/mL (≈ 13.9 µM) | 10 (≈ 13.9 µM) | 10 (≈ 13.9 µM) | 10 (≈ 13.9 µM) | inactive | 10 (≈ 13.9 µM) | 10 (≈ 13.9 µM) |  |  |  |  |  |  |
| Cc1ccc(N2N=C(c3ccccc3)C(c3ccccc3)C23CCC2(C3=O)C(c3ccccc3)C(c3ccccc3)=NN2c2ccc(C)cc2)cc1 (centres undefined) | 2.5 µg/mL (≈ 3.69 µM) | 5 (≈ 7.39 µM) | 2.5 (≈ 3.69 µM) | 10 (≈ 14.8 µM) | inactive | 5 (≈ 7.39 µM) | 5 (≈ 7.39 µM) |  |  |  |  |  |  |
| Cc1ccc(N2N=C(c3ccccc3)C(c3ccc(F)cc3)C23CCC2(C3=O)C(c3ccc(F)cc3)C(c3ccccc3)=NN2c2ccc(C)cc2)cc1 (centres undefined) | 2.5 µg/mL (≈ 3.51 µM) | 10 (≈ 14 µM) | 10 (≈ 14 µM) | 10 (≈ 14 µM) | inactive | 10 (≈ 14 µM) | 10 (≈ 14 µM) |  |  |  |  |  |  |
| Cc1ccc(/C=C2\CC[C@]3(C2=O)[C@H](c2ccc(C)cc2)C(c2ccccc2)=NN3c2ccccc2)cc1 | 5 µg/mL (≈ 10.4 µM) | 1.3 (≈ 2.69 µM) | 2.5 (≈ 5.18 µM) | 0.6 (≈ 1.24 µM) | inactive | 1.3 (≈ 2.69 µM) | 5 (≈ 10.4 µM) |  |  |  |  |  |  |
| O=C1C2(CCC13C(c1ccc(F)cc1)C(c1ccccc1)=NN3c1ccccc1)C(c1ccc(F)cc1)C(c1ccccc1)=NN2c1ccccc1 (centres undefined) | 10 µg/mL (≈ 14.6 µM) | 10 (≈ 14.6 µM) | 5 (≈ 7.3 µM) | 5 (≈ 7.3 µM) | inactive | 10 (≈ 14.6 µM) | 10 (≈ 14.6 µM) |  |  |  |  |  |  |
| O=C1/C(=C/c2ccc(F)cc2)CC[C@@]12[C@H](c1ccc(F)cc1)C(c1ccccc1)=NN2c1ccccc1 | 5 µg/mL (≈ 10.2 µM) | 2.5 (≈ 5.1 µM) | 10 (≈ 20.4 µM) | 10 (≈ 20.4 µM) | inactive | 5 (≈ 10.2 µM) | 5 (≈ 10.2 µM) |  |  |  |  |  |  |
| C[C@@H]1[C@H](O)[C@@H](C)/C=C/C=C/C=C/C=C/C=C/C=C/C=C/[C@H](O[C@@H]2O[C@H](C)[C@@H](O)[C@H](N)[C@@H]2O)C[C@@H]2O[C@](O)(C[C@@H](O)C[C@@H](O)[C@H](O)CC[C@@H](O)C[C@@H](O)CC(=O)O[C@H]1C)C[C@H](O)[C@H]2C(=O)O [AMPHOTERICIN B] | inactive |  |  |  |  |  |  | inactive | inactive | inactive | 4 (≈ 4.33 µM) | inactive | inactive |
| O=C(O)c1cn(C2CC2)c2cc(N3CCNCC3)c(F)cc2c1=O [CIPROFLOXACIN] | 0.6 µg/mL (≈ 1.81 µM) | 1.3 (≈ 3.92 µM) | 0.3 (≈ 0.905 µM) | 0.3 (≈ 0.905 µM) | inactive | 0.3 (≈ 0.905 µM) | 0.3 (≈ 0.905 µM) |  |  |  |  |  |  |
| O=C1C2(CCC13C(c1ccccc1)C(c1ccccc1)=NN3c1ccccc1)C(c1ccccc1)C(c1ccccc1)=NN2c1ccccc1 (centres undefined) | 2.5 µg/mL (≈ 3.85 µM) | 10 (≈ 15.4 µM) | 1.3 (≈ 2 µM) | 10 (≈ 15.4 µM) | inactive | 10 (≈ 15.4 µM) | 2.5 (≈ 3.85 µM) |  |  |  |  |  |  |
| Cc1ccc(N2N=C(c3ccccc3)C(c3ccc(Cl)cc3)C23CCC2(C3=O)C(c3ccc(Cl)cc3)C(c3ccccc3)=NN2c2ccc(C)cc2)cc1 (centres undefined) | 10 µg/mL (≈ 13.4 µM) | 5 (≈ 6.7 µM) | 10 (≈ 13.4 µM) | 10 (≈ 13.4 µM) | inactive | 10 (≈ 13.4 µM) | 10 (≈ 13.4 µM) |  |  |  |  |  |  |
